# Kir21 inh: Kir2.1 (mouse) channel inhibition | HEK293-Kir2.1, FluxOR thallium flux fluorescence; hits give low values | B-score at 10 µM | AID 1672 | actives 0.85% (n = 310,000);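 active = fluorescence ratio B-score at or below minus 3 SD of library scores, with starting-brightness B-score within 2 SD, cut at about -4.2 in these data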;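 also: channel flux triggered by added potassium and thallium sulfate stimulus; B-score of peak minus minimum fluorescence over baseline after thallium stimulus; more negative B-score means stronger Kir2.1 block with less thallium influx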
# KCNQ1 block: blocks the human KCNQ1 potassium channel; P51787; CHO-K1 KCNQ1, FluxOR thallium flux fluorescence; hits give high values; B-score at 10 µM; actives 1.3% (n = 310,000);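 active = compounds whose thallium flux B-score, printed positive for inhibition, exceeds three library SD while starting fluorescence stays within three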;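 also: channel opened by potassium depolarization with thallium stimulus after 20 min compound exposure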
# Target sequence (P51787 whole entry, looked up): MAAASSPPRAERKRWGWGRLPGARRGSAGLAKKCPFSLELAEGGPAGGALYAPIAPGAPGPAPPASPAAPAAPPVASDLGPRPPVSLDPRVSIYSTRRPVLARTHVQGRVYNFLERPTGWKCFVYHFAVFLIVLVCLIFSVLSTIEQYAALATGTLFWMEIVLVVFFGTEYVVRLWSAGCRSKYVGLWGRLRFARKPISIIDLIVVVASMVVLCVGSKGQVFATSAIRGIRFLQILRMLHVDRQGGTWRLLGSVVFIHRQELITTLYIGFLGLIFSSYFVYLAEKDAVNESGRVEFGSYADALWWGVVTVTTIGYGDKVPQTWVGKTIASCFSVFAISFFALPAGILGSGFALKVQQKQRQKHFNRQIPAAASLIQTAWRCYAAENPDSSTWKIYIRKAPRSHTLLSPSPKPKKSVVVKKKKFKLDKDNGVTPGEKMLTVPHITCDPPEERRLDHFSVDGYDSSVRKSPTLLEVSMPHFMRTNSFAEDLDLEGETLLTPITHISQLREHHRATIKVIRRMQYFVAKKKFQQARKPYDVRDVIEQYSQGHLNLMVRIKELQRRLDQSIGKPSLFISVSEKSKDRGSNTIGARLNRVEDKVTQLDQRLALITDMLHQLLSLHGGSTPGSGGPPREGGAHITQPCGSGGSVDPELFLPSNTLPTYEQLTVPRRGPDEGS
# hERG rescue: shields human hERG channel from block by proarrhythmic agents; Q12809; CHO-hERG, FluxOR thallium flux, dofetilide IC70 present; activation (rescue from dofetilide block), less the hit threshold, % at 10 µM; actives 0.51% (n = 310,000); AID 1511;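 active = activation above the mean of controls blocked by dofetilide plus 5 SD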;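 also: thallium influx through hERG after potassium depolarization seen as dye fluorescence rise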
# KCNK9 block: human KCNK9 channel inhibition | actives 1.2% (n = 310,000) | AID 488922 | Q9NPC2 | B-score at 10 µM | HEK293 KCNK9, FluxOR thallium flux fluorescence; hits give low values;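 active = ratio B-score over 3 SD below the library mean, with starting fluorescence within 5 SD of its mean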;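 also: negative B-score means less thallium flux so channel inhibition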
# KCNQ1 act: potentiates or activates the human KCNQ1 potassium channel. AID 2648. CHO-K1 KCNQ1, thallium flux FluxOR fluorescence; hits give high values. B-score at 10 µM. actives 0.35% (n = 310,000);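 active = fluorescence ratio B-score, a plate-corrected score, at least three library SD, with initial intensity B-score within 5 SD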
#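 Doses: Single concentration per compound, DMSO matched to controls | Test system: KCNQ1-transfected CHO-K1 cells | Timing: 90 min dye loading and 20 min compound exposure, both at room temperature | Measured by: Kinetic FluxOR thallium fluorescence, 10-s 1-Hz baseline, 110-s post-stimulus read | Medium: Assay buffer with matched DMSO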
# KCNK3 block: human KCNK3 channel inhibition, primary screen; CHO-KCNK3 thallium flux, FluxOR fluorescence; hits give low values; O14649; actives 0.84% (n = 340,000); B-score at 10 µM;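 active = B-score under library mean minus 4 SD, starting fluorescence ratio at most library mean plus 5 SD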;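 also: more negative B-score means stronger inhibition of thallium flux through KCNK3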
# KCNK9 block conf: human KCNK9 inhibitor confirmation | shares compounds with KCNK9 block | HEK293 KCNK9 cells, FluxOR thallium flux fluorescence | inhibition, % at 10 µM | actives 43% (n = 4,900) | AID 492992;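 active = thallium signal inhibited by more than 5 SD of the compound-free buffer control wells, on both duplicate plates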;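 also: 0% = assay buffer control wells without compound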
# Kir21 sel: mouse Kir2.1 off-target activity of KCNK9 modulators; shares compounds with KCNK9 block; Kir2.1 cells, FluxOR thallium flux fluorescence; actives 4% (n = 4,900); AID 492993; inhibition, % at 10 µM;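 active = thallium signal drop more than 5 SD beyond the mean of the no-compound control wells, seen in both duplicate plates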;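 also: signal is fluorescence rise after thallium addition divided by baseline fluorescence; plate controls were assay buffer only for no effect and full block by chlorpromazine control for full effect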
# HEK293 Tl ctr: non-induced cell nonspecific activity of KCNK9 modulators; shares compounds with KCNK9 block; non-induced KCNK9-HEK293, FluxOR thallium flux; inhibition, % at 10 µM; actives 40% (n = 4,900); AID 492997;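 active = thallium signal drop beyond 5 SD of the untreated control mean, on both duplicate plates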;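 also: plate controls were buffer only IC0 wells for no effect and SID17386958 at its maximal inhibitory level for full effect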
# An asterisk follows results filed as active; i = inactive; x = no result shown. The list is not random: actives were taken first. Their share in the collection is about 3.8%.
SMILES,Kir21 inh,KCNQ1 block,hERG rescue,KCNK9 block,KCNQ1 act,KCNK3 block,KCNK9 block conf,Kir21 sel,HEK293 Tl ctr
Cc1ccc(C(=O)NCCSc2ccc(Cl)cc2)cc1S(=O)(=O)Nc1ccccc1,0.39,i,-6.9,i,i,i,i,i,i
CCN1C(=O)/C(=C\c2ccc(-c3ccc([N+](=O)[O-])cc3OC)o2)SC1=Nc1cccc(C(=O)O)c1,1.27,i,-2.4,i,i,i,i,i,i
CC1(C)CC(=O)C2=C(C1)NC1=C(C(=O)c3ccccc31)C2c1ccc(O)cc1 (stereo not given),-0.01,i,-2.5,i,i,i,x,x,x
CN(C)c1cc[n+](CC(=O)Nc2cc(C(F)(F)F)ccc2Cl)cc1,-0.31,i,2.6,i,i,i,x,x,x
Cc1cc(Cl)ccc1C(=O)C1CCCN(C(=O)c2ccsc2)C1 (stereo not given),-3.46,i,-8.4,i,i,i,i,i,i
Cc1ccc(-c2nn(CC(=O)N(C)C)c(=O)c3ccccc23)cc1S(=O)(=O)N(C)C,0.1,i,-0.1,i,i,i,x,x,x
S=C(c1c[nH]c2ccc(Br)cc12)N1CCOCC1,-1.66,i,-9.8,-8.72*,i,i,50.0%*,i,i
COc1ccccc1/C=C(/CC(=O)NCc1ccccc1)c1nc2ccccc2s1,2.06,i,-15.9,-9.68*,i,i,70.5%*,i,i
Cc1ccc(CSc2nnc(C(F)(F)F)n2Cc2ccc(F)cc2)cc1,-1.17,i,-8.4,-9.61*,i,i,29.0%*,i,39.0%*
O=S(=O)(c1ccc(F)cc1)N1CC2CCCN2c2ccc(C(F)(F)F)cc21 (stereo not given),0.48,i,-11.8,-12.6*,i,i,29.5%*,i,42.5%*
O=C(CCCc1nc2ccccc2s1)NCc1ccccc1,-0.11,i,-8.3,i,i,i,x,x,x
Cc1onc(-c2c(F)cccc2Cl)c1C(=O)Nc1cccc(S(=O)(=O)N2CCOCC2)c1,x,x,x,x,x,i,x,x,x
Cc1ccc2c(c1)N(C(=O)CCC(=O)NCc1cccc(Br)c1)CC(C)O2 (stereo not given),-0.02,i,-14.6,i,i,i,i,i,i
O=C(c1cccc(C(F)(F)F)c1)N1CCOC12CCN(c1ncc(C(F)(F)F)cc1Cl)CC2,-2.55,i,-10.2,i,i,i,i,i,i
O=C(Cc1cn(Cc2cccc(Cl)c2)c2ccccc12)N1CCCCCC1,2.22,i,-10.8,-10.7*,i,i,53.5%*,35.5%*,38.0%*
Cc1cccc(OCCn2c(-c3ccco3)nc3ccccc32)c1,-1.95,i,-18.2,-10.1*,i,i,30.0%*,i,33.5%*
COc1ccc(C(=O)CCC(=O)N2CCN(c3cc(C)ccc3C)CC2)cc1,-1.54,i,-2.5,i,i,i,i,i,i
CCOC(=O)C1CCCN(Cc2cc(=O)oc3cc(C)c(C)cc23)C1 (stereo not given),-2.67,i,-18.6,i,i,i,i,i,i
Cc1ccc(/C=C2\S/C(=N/S(=O)(=O)c3cccs3)NC2=O)cc1,0.82,i,-11.9,i,i,i,i,i,i
O=C(c1sc2ccccc2c1Cl)N1CCN(c2ccc(F)cc2)CC1,0.4,i,-0.6,i,i,i,i,i,i
COCCCn1c(C)cc(C(=O)CN2c3cccc4cccc(c34)S2(=O)=O)c1C,x,x,x,x,x,i,x,x,x
Cc1c(C(=O)O)sc(S(=O)(=O)N2CCN(C(=O)CC(C)c3ccccc3)CC2)c1C(=O)O (stereo not given),x,x,x,x,x,i,x,x,x
CCCn1c(C)cc(C(=O)CSc2nc3ccccc3c(=O)n2Cc2ccco2)c1C,-0.14,i,-2.0,i,i,i,i,i,i
CCOC(=O)c1c(C)[nH]c(C)c1C(=O)CSc1nc2ccccc2c(=O)n1-c1ccc(F)cc1,0.05,i,-15.2,-10.3*,i,i,i,i,i
CN(C)/N=C/c1ccc(Sc2ccccc2[N+](=O)[O-])o1,-0.14,i,-7.2,i,i,i,i,i,i
SMILES,Kir21 inh,KCNQ1 block,hERG rescue,KCNK9 block,KCNQ1 act,KCNK3 block,KCNK9 block conf,Kir21 sel,HEK293 Tl ctr
O=C(Nc1ccc(N2CCOCC2)cc1)c1cc2c(s1)CCCCC2,1.48,i,-6.8,i,i,i,x,x,x
CCCCCCCCNC(=O)/C(C#N)=C/c1ccc2c(c1)OCCO2,-0.98,i,0.9,i,i,i,i,i,i
CN(Cc1ccc(F)cc1)Cc1nc(CCc2ccccc2)no1,1.3,i,-12.7,i,i,i,i,i,i
c1ccc(OCCn2c(-c3ccco3)nc3ccccc32)cc1,0.41,i,-12.7,i,i,i,x,x,x
c1ccc2c(c1)ncn2CCCOc1ccc2c(c1)CCC2,-0.05,i,-22.6,i,i,i,i,i,i
COc1ccc(OC)c(CN2CCCC(C(=O)c3ccccc3SC)C2)c1 (stereo not given),-1.7,i,-13.3,i,i,i,i,i,i
Cc1ccc(Cc2nnc3n(-c4cccc(C)c4)nc(C(=O)c4ccccc4)n3c2=O)cc1,0.16,i,-9.7,i,i,i,i,i,i
Cc1cccc(N2CCN(C(=O)Cc3ccccc3[N+](=O)[O-])CC2)c1C,0.01,i,-2.5,i,i,i,i,i,i
Cc1ccc(Cl)c(OCCCN(C)Cc2ccccc2)c1,-2.2,i,-15.3,i,i,i,i,i,i
Cc1ccc(S(=O)(=O)Nc2ccccc2CNc2ccccn2)cc1,-4.18,i,-17.1,i,i,i,x,x,x
COC(=O)[C@]1(CC(C)C)N[C@H](c2ccc(-c3cccc(Cl)c3)cc2)[C@@H]2C(=O)N(C)C(=O)[C@@H]21,-1.03,i,-16.9,-10.3*,i,i,54.5%*,i,40.5%*
CC(C)CC1COC(=O)N1 (stereo not given),0.59,i,-4.7,i,i,i,x,x,x
Cc1cc(C)c(NC(=O)CCCN2CCN(C)CC2)c(C)c1,-2.02,i,-2.6,i,i,i,x,x,x
Cc1ccccc1NC(=O)c1ccc2c(c1)OCCO2,-2.48,i,-4.0,i,i,i,x,x,x
CCCCCCCn1c2c(c(=N)c3ccccc31)CCC2,-6.72*,i,-31.2,-10.1*,i,-11.3*,47.0%*,77.0%*,i

# Compound activity as filed in PubChem.
